ChEMBL document CHEMBL2177000, “Pharmacokinetic optimization of class-selective histone deacetylase inhibitors and identification of associated candidate predictive biomarkers of hepatocellular carcinoma tumor response” (J Med Chem, 2012)
In brackets after ≈: the same amount, converted by molar mass. Values belong to the compound of their own block, whether it stands above or below them. Activity calls are given as the source filed them. The calls are words filed in the database; no cut-off is given here.

Assays:
[1] = Solubility in 50 mM phosphate buffer at pH 6.5 by HPLC method; format: physicochemical
How it was run: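 10 mM DMSO stock dried, residue redissolved in 50 mM phosphate buffer pH 6.5, stirred 1 h and shaken 2 h, left overnight, filtered and analysed by HPLC against calibration standards of 50−500 μM diluted from the DMSO stock.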

Bel-7402 = format: functional, Homo sapiens
SMMC-7721 [2] = format: functional, Homo sapiens
Mus musculus [3] = experiment: Half life in BALB/C mouse at 10 mg/kg, po or 2 mg/kg, iv by LC-MS/MS method; format: ADME, organism-based; conditions: in vivo
How it was run: (§1)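 Female-unspecified BALB/C nude mice (15−20 g, N = 16 per arm); iv bolus 2 mg/kg in 5% DMSO/40% PEG400/55% saline and/or oral gavage 10 mg/kg as 0.445% microcrystalline cellulose microsuspension. Blood sampled at nine (iv) or eight (po) time points into sodium heparin tubes; plasma by LC-MS/MS; noncompartmental analysis.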

[4] = Antitumor activity against treatment responding human hepatocellular carcinoma patient tumor xenografted in BALB/C mouse assessed as tumor growth inhibition at 100 mg/kg, po administered every other day for 4 weeks; format: functional; conditions: 672 h, read-out: TGI
How it was run: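 Tumor fragments (3×3×3 mm3) from HCC patients implanted subcutaneously in right flank of female BALB/c nu/nu mice (6−7 weeks). At about 200 (150−250) mm3, randomized (n = 10 per arm); Q2D PO 100 mpk in 15% Kleptose pH 4.5 tartaric buffer, about four weeks; caliper tumor volume three times weekly.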

Mus musculus [5] = experiment: Tmax in BALB/C mouse at 10 mg/kg, po or 2 mg/kg, iv by LC-MS/MS method; format: ADME, organism-based; conditions: in vivo
How it was run: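 Single-dose PK: iv bolus 2 mg/kg in 5% DMSO/40% PEG400/55% saline and/or oral gavage 10 mg/kg as 0.445% microcrystalline cellulose microsuspension; BALB/C nude mice (15−20 g, N = 16 per arm) or male Sprague−Dawley rats (250 ± 20 g, N = 3). Blood at eight (po) or nine (iv) time points into sodium heparin, plasma by LC-MS/MS, noncompartmental analysis.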

BGC-823 = format: functional, Homo sapiens
SMMC-7721 [6] = experiment: Induction of apoptosis in human SMMC-7721 cells assessed as necrotic cell level at 5 uM incubated for 48 hrs by FITC/Annexin V staining based flow cytometry (reference value: 2.31%)
Mus musculus [7] = experiment: Toxicity in human Bel7404 cells xenografted BALB/C mouse assessed as body weight loss at 50 mg/kg, po qd for 4 weeks; conditions: in vivo, 672 h
BEL-7404 = experiment: Antitumor activity against human BEL-7404 cells xenografted in BALB/C mouse assessed as tumor growth inhibition at 100 mg/kg, po administered every other day for 4 weeks; conditions: BEL-7404, po, 672 h, read-out: TGI
Mus musculus [8] = experiment: Up-regulation of SPINT2 gene expression in human hepatocellular carcinoma patient tumor xenografted in BALB/C mouse at 100 mg/kg, po administered every other day for 4 weeks by […]; format: functional, organism-based; design: dose 100 mg/kg
How it was run: (§2)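 Patient HCC tumor fragments (3 × 3 × 3 mm3) implanted subcutaneously in female BALB/c nu/nu mice; at ~200 (150−250) mm3 dosed orally Q2D 100 mpk in 15% Kleptose pH 4.5 tartaric buffer for about four weeks. Tumor RNA (TRIzol, DNase I) run on 22-gene qRT-PCR array, normalized to GAPDH/β-glucuronidase by ΔCt, fold change versus day 0.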

Mus musculus [9] = experiment: Up-regulation of SOCS1 gene expression in human hepatocellular carcinoma patient tumor xenografted in BALB/C mouse at 100 mg/kg, po administered every other day for 4 weeks by […]; format: functional, organism-based; design: dose 100 mg/kg; how it was run: as §2
Mus musculus [10] = experiment: Up-regulation of SDC2 gene expression in human hepatocellular carcinoma patient tumor xenografted in BALB/C mouse at 100 mg/kg, po administered every other day for 4 weeks by […]; format: functional, organism-based; design: dose 100 mg/kg; how it was run: as §2
Mus musculus [11] = experiment: Up-regulation of PYCARD gene expression in human hepatocellular carcinoma patient tumor xenografted in BALB/C mouse at 100 mg/kg, po administered every other day for 4 weeks by […]; format: functional, organism-based; design: dose 100 mg/kg; how it was run: as §2
Mus musculus [12] = experiment: Up-regulation of IGFBP3 gene expression in human hepatocellular carcinoma patient tumor xenografted in BALB/C mouse at 100 mg/kg, po administered every other day for 4 weeks by […]; format: functional, organism-based; design: dose 100 mg/kg; how it was run: as §2
Mus musculus [13] = experiment: Up-regulation of CTGF gene expression in human hepatocellular carcinoma patient tumor xenografted in BALB/C mouse at 100 mg/kg, po administered every other day for 4 weeks by […]; format: functional, organism-based; design: dose 100 mg/kg; how it was run: as §2
Mus musculus [14] = experiment: Up-regulation of TFPI2 gene expression in human hepatocellular carcinoma patient tumor xenografted in BALB/C mouse at 100 mg/kg, po administered every other day for 4 weeks by […]; format: functional, organism-based; design: dose 100 mg/kg; how it was run: as §2
Mus musculus [15] = experiment: Inhibition of Class 1 histone deacetylase in treatment responding human hepatocellular carcinoma patient tumor xenografted in BALB/C mouse assessed as induction of histone H3 acetylation at 100 mg/kg, po administered every other day for 4 weeks by immunohistochemistry; format: functional, organism-based; design: dose 100 mg/kg
How it was run: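 Patient-derived HCC xenografts in female nude mice given 100 mpk Q2D PO (15% Kleptose, pH 4.5 tartaric buffer); single dose on last day, tumors harvested 0 to 24 h post-dose. Paraffin sections, citrate pH 6.0 antigen retrieval, anti-Ac-H3 (Lys9) 1:200 overnight 4 °C, HRP/DAB; scored 0−3 independently by two pathologists.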

Mus musculus [16] = experiment: Up-regulation of RASSF1 gene expression in human hepatocellular carcinoma patient tumor xenografted in BALB/C mouse at 100 mg/kg, po administered every other day for 4 weeks by […]; format: functional, organism-based; design: dose 100 mg/kg; how it was run: as §2
[17] = biological target: Histone deacetylase (Homo sapiens) (UniProt Q13547+O15379+Q9UBN7+Q92769+Q9UQL6+Q8WUI4+Q9BY41+Q96DB2+P56524+Q9UKV0+Q969S8); experiment: Inhibition of Class 1 histone deacetylase in human HeLa cells assessed as induction in p21 protein expression at 3 uM incubated for 16 hrs by luciferase reporter gene assay relative to HDAC inhibitor entinostat; format: cell-based; design: scale not given: the % may be the effect or the level left
Mus musculus [18] = experiment: Down-regulation of CFLAR gene expression in human hepatocellular carcinoma patient tumor xenografted in BALB/C mouse at 100 mg/kg, po administered every other day for 4 weeks by […]; format: functional, organism-based; design: dose 100 mg/kg
How it was run: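 Patient-derived HCC xenografts dosed 100 mpk Q2D PO; tumor total RNA (TRIzol, DNase I treated, column-purified) run on a customized 22-gene qRT-PCR array; ΔCt against mean of GAPDH and β-glucuronidase, fold-change relative to day 0 (pre-treatment).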

[19] = AUC in BALB/C mouse at 10 mg/kg, po or 2 mg/kg, iv by LC-MS/MS method; format: ADME, organism-based, Plasma; conditions: BALB/C, plasma; how it was run: as §1
[20] = Clearance in BALB/C mouse at 10 mg/kg, po or 2 mg/kg, iv by LC-MS/MS method; format: ADME, organism-based; conditions: in vivo; how it was run: as §1

- solubility [1]: 136 µg/mL (≈ 286 µM)
- GI90 (Bel-7402): 1.2 µM
- GI90 (SMMC-7721 [2]): 1.9 µM
- t1/2 (Mus musculus [3]): 3.4 h
- Tmax (Mus musculus [5]): 15 min
- GI90 (BGC-823): 2.2 µM
SMILES: CN1C[C@H](C(=O)Nc2ccc(Cl)cc2)[C@@H](c2ccc(/C=C/C(=O)Nc3ccccc3N)cc2)C1 [listing 1 of 2 here]
- inhibition in vivo at 100 mg/kg [4]: 50%
- Activity (SMMC-7721 [6]): 15.41%
- Activity (Mus musculus [7]): < 10%
- inhibition in vivo at 100 mg/kg (BEL-7404): > 60%

- Activity [17]: 257%
SMILES: CN1C[C@H](C(=O)Nc2ccc(Cl)cc2)[C@@H](c2ccc(/C=C/C(=O)Nc3ccccc3N)cc2)C1 [listing 2 of 2 here]
- Activity (Mus musculus [8]): inactive
- Activity (Mus musculus [9]): Active
- Activity (Mus musculus [10]): Active
- Activity (Mus musculus [11]): inactive
- Activity (Mus musculus [12]): Active
- Activity (Mus musculus [13]): Active
- Activity (Mus musculus [14]): inactive
- inhibition (Mus musculus [15]): Active
- Activity (Mus musculus [16]): inactive
- Activity (Mus musculus [18]): Active

- AUC [19]: 2540 ng·h/mL
- clearance [20]: 58 mL/min/kg
SMILES: CN1C[C@@H](C(=O)Nc2ccc(Cl)cc2)[C@H](c2ccc(/C=C/C(=O)Nc3ccccc3N)cc2)C1

- AUC [19]: 3570 ng·h/mL
- clearance [20]: 23 mL/min/kg
- Activity [17]: 130%
SMILES: CN1C[C@H](C(=O)Nc2ccc(Cl)cc2)[C@@H](c2ccc(/C=C/C(=O)Nc3ccccc3N)cc2F)C1 (racemic)
